Data reported in PubChem BioAssay.
Records with an inconclusive call do not appear.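 Rule for the calls, unless noted: active = growth inhibition above 25% in both replicates, a cutoff set 3 SD above the mean; inconclusive = above 25% in only one replicate; inactive = the rest.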

How the values were obtained:
[1] = S. cerevisiae growth inhibition in permissive medium (OD615), pilot counter-assay for S. cerevisiae lifespan shortening project, permissive growth control (AID 705); conditions: OD615, 24 h, at 10 µM, stronger effect = higher value
Method in brief: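 assay system = Saccharomyces cerevisiae strain carrying genetically modified DeaD replicative-lifespan system | technique = absorbance (optical density) at 615 nm | buffer or medium = permissive raffinose/galactose medium | timing = cells pre-grown 4 h, then 24 h compound exposure, 30 °C humidified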

[2] = S. cerevisiae growth inhibition in restrictive medium, OD615, pilot screen, restrictive growth control, yeast lifespan reduction project (AID 706;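 active = growth inhibition above a set limit, 3 SD over mean compound inhibition, in both replicates, cut at about 43% in these data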;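 note: modified DeaD lifespan yeast strain shifted to restrictive glucose medium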); conditions: OD615, 48 h, at 10 µM, stronger effect = higher value
Method in brief: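 System: modified S. cerevisiae. Buffer or medium: CSMM-D glucose medium. Incubation: 4 h pre-growth plus 48 h compound exposure, 30 °C. Detection: absorbance (optical density) measured at 615 nm.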

[3] = doxorubicin toxicity protection in MRP-1 cells – H69AR cells, CellTiter-Glo, duplicate, MRP-1 activator project, pilot screen (AID 807;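 active = viability increase at or above a cutoff of the median across tested compounds plus 3 SD, cut at about 8.5% in these data, passing the limit was not always enough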;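 note: compound pretreatment 18-22 h then 72 h combined with doxorubicin; 0% = doxorubicin alone and 100% = vehicle without doxorubicin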); conditions: H69AR viability with doxorubicin, CellTiter-Glo luminescence; at 10 µM; stronger effect = higher value
[4] = viability of HCT116 without oncogenic beta-catenin – human colon tumor cells, pilot screen (AID 823;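 active = cell viability at or below a set limit in both duplicate runs, the limit being the all-compound median minus 4 SD, cut at about 23% in these data, passing the limit was not always enough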;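 note: 0% = wells killed by 20 µM Hyamine and 100% = untreated DMSO cell wells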); conditions: HCT116 beta-catenin knockout viability, CellTiter-Glo, 60 h; at 10 µM; stronger effect = lower value
[5] = viability of PTEN-null HCT116 cells – cell-based, HCT116 clonal line, CellTiter-Glo, pilot screen (AID 824;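 active = viability at or below 27.92% in each of two runs, the all-compound median minus 4 SD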;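 note: 0% = 20 µM Hyamine control and 100% = vehicle cell control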); conditions: HCT116 PTEN-deleted viability, 60 h, at 10 µM, stronger effect = lower value
[6] = RAM pathway blockade in budding yeast – dse1pr::URA3 reporter, 5-FOA selection, pilot screen (AID 869;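 active = inhibition over a set limit, the all-compound mean plus 3 SD, in both replicate runs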;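 note: 0% = DMSO wells with no growth and 100% = 10 µM 1-NA-PP1 with full growth; RAM network block rescues cells from 5-FOA so hits raise OD615 growth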); conditions: S. cerevisiae dse1pr::URA3 5-FOA growth, OD615, 2 d; at 10 µM; stronger effect = higher value; strain carries analog-sensitive mutant Cbk1 kinase
[7] = RAM signaling pathway blockade in yeast – S. cerevisiae, Pdr1DBD-CYC8 efflux-inhibited sensitized strain, primary screen (AID 1298;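 active = RAM network inhibition above 8.4% in each of two replicates, 3 SD over the compound average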;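 note: 0% = DMSO untreated cells without growth and 100% = 10 µM 1-NA-PP1 full growth; higher means more yeast growth rescued from 5-FOA killing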); conditions: S. cerevisiae cbk1-as DSE1-URA3 strain, 5-FOA growth OD615, 2 d; at 50 µM; stronger effect = higher value

O=C(NCCCNC(=O)c1ccco1)c1ccco1
inactive: growth inhibition [1] -0.405% | growth inhibition [2] 0.005% | viability increase [3] -2.35% | viability [4] 99.9% | viability [5] 107% | inhibition [6] -0.525% | RAM network inhibition [7] 0.16%

CCOC(=O)NC(Nc1nnc(SCC)s1)(C(F)(F)F)C(F)(F)F
inactive: growth inhibition [1] -3.14% | growth inhibition [2] 2.81% | viability increase [3] -2.85% | viability [4] 89.8% | viability [5] 91% | inhibition [6] 1.5% | RAM network inhibition [7] 3.2%

CN(CC(=O)N1CCCCCC1)S(=O)(=O)c1cccc2cccnc12
inactive: growth inhibition [1] -6.24% | growth inhibition [2] -27% | viability increase [3] -4.51% | viability [4] 101% | viability [5] 82% | inhibition [6] 2.14% | RAM network inhibition [7] -1.18%

CNc1ccc(OC(F)F)cc1C(=O)c1ccccc1
inactive: growth inhibition [1] 12.9% | growth inhibition [2] -4.32% | viability increase [3] -2.34% | viability [4] 89.8% | viability [5] 92.9% | inhibition [6] 0.685% | RAM network inhibition [7] 2.22%

COc1ccc(N(CC(=O)Nc2ccc(C)cn2)S(=O)(=O)c2c(C)nn(C)c2C)cc1
inactive: growth inhibition [1] -17.5% | growth inhibition [2] -9.45% | viability increase [3] -1.95% | viability [4] 97.5% | viability [5] 96.2% | inhibition [6] 0.055% | RAM network inhibition [7] 5.27%

CCSc1nnc(Cn2c(=O)sc3ccccc32)n1-c1ccc(OC)cc1
inactive: growth inhibition [1] -4.46% | growth inhibition [2] 30.7% | viability increase [3] -1.8% | viability [4] 92.1% | viability [5] 86.5% | inhibition [6] -0.94% | RAM network inhibition [7] 9.11%

CCOc1ccccc1N1C(=O)CC(Nc2ccc(N3CCOCC3)cc2)C1=O (stereo unspecified)
inactive: growth inhibition [1] -0.205% | growth inhibition [2] 7.53% | viability increase [3] -2.65% | viability [4] 101% | viability [5] 101% | inhibition [6] 1.6% | RAM network inhibition [7] 5.11%

Cc1ccc(S(=O)(=O)N2C(=S)SCC2(C)C)cc1
inactive: growth inhibition [1] -0.04% | growth inhibition [2] 14.3% | viability increase [3] -1.47% | viability [4] 91.9% | viability [5] 83.5% | inhibition [6] -1.13% | RAM network inhibition [7] 0.51%

Brc1ccc(C2Nc3cccc4cccc(c34)N2)o1
inactive: growth inhibition [1] -13.8% | growth inhibition [2] -9.64% | viability increase [3] -0.34% | viability [4] 85.9% | viability [5] 92.5% | inhibition [6] 2.66% | RAM network inhibition [7] 1.71%

CCN1CCN(C(=O)c2cc3c(s2)-c2ccccc2S(=O)(=O)C3)CC1
inactive: growth inhibition [1] -4.69% | growth inhibition [2] -9.1% | viability increase [3] -2.15% | viability [4] 99.6% | viability [5] 92.5% | inhibition [6] 2.36% | RAM network inhibition [7] 0.72%

Cc1nc2ccc(N)cc2s1
inactive: growth inhibition [1] -15.7% | growth inhibition [2] -13.4% | viability increase [3] -2.73% | viability [4] 109% | viability [5] 112% | inhibition [6] 0.07% | RAM network inhibition [7] 1.25%

Cc1csc2ncc(C(=O)Nc3ccc(C(F)(F)F)cc3)c(=O)n12
inactive: growth inhibition [1] -10.2% | growth inhibition [2] -17.2% | viability increase [3] -2.44% | viability [4] 84.8% | viability [5] 85.8% | inhibition [6] 3.73% | RAM network inhibition [7] 3.03%

Clc1ccc(-c2nc(-c3ccccn3)no2)cc1Cl
inactive: growth inhibition [1] -4.08% | growth inhibition [2] 0.26% | viability increase [3] -4.17% | viability [4] 72.6% | viability [5] 67.7% | inhibition [6] 2.6% | RAM network inhibition [7] 3.88%

Brc1cccc(-c2nnc3sc(CNC4CCCC4)cn23)c1
inactive: growth inhibition [1] -6.88% | growth inhibition [2] 5.62% | viability increase [3] -0.97% | viability [4] 95.7% | viability [5] 89.6% | inhibition [6] 1.56% | RAM network inhibition [7] 3.26%

CC1=C(C(=O)OCc2ccccc2)C(c2ccco2)C2=C(CC(C)(C)CC2=O)N1 (stereo unspecified)
inactive: growth inhibition [1] -13.1% | growth inhibition [2] -7.33% | viability increase [3] -6.3% | viability [4] 71.9% | viability [5] 67.5% | inhibition [6] 2.4% | RAM network inhibition [7] 1.23%

O=C(CN(Cc1ccccc1)S(=O)(=O)c1ccccc1)NC1CC1
inactive: growth inhibition [1] -4.36% | growth inhibition [2] 11.6% | viability increase [3] -1.25% | viability [4] 102% | viability [5] 96% | inhibition [6] -0.45% | RAM network inhibition [7] 0.45%

COc1cc(-c2nc3cnccn3c2Nc2ccccc2)ccc1O
inactive: growth inhibition [1] -7.8% | growth inhibition [2] 0.535% | viability increase [3] -5.59% | viability [4] 47.8% | viability [5] 44.7% | inhibition [6] 2.43% | RAM network inhibition [7] 0.41%

CCOC(=O)CNC(=O)C(NC(=O)C1CCC(C)CC1)C(C)CC (stereo unspecified)
inactive: growth inhibition [1] 0.975% | growth inhibition [2] -17.8% | viability increase [3] -1.73% | viability [4] 98.8% | viability [5] 98% | inhibition [6] 0.95% | RAM network inhibition [7] 0.93%
